According to ChEMBL document CHEMBL1125382, “Benzazepinone calcium channel blockers. 2. Structure-activity and drug metabolism studies leading to potent antihypertensive agents. Comparison with benzothiazepinones” (J Med Chem, 1992):

Columns and labels:
[1] = tested on: Rattus norvegicus; test: In vivo evaluation for the percentage decrease in blood pressure at 135 umol/kg administered through oral route in spontaneously hypertensive rats and observed for 12-18 h.; type: functional
How it was run: (§1)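 Male spontaneously hypertensive rats, 15 weeks old, dosed by oral gavage at 135 μmol/kg. Blood pressure recorded directly via an indwelling abdominal aortic catheter exteriorized in the intrascapular region. Sampled over 20-s intervals every 5 min for 24 h. Value is the maximum percent fall in systolic pressure from predrug control within the stated period, mean of five rats.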

[2] = organism: Oryctolagus cuniculus; test: In vitro evaluation for the vasorelaxant effects in circumferential strips of potassium-depolarized rabbit aorta. (IC50 in rabbit aorta strips contracted with KCl; type: functional
How it was run: (§2)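 Circumferential strips of rabbit thoracic aorta, contracted by depolarization with 100 mM KCl, then exposed to various concentrations of compound.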

[3] = tested on: Rattus norvegicus; test: In vivo evaluation for the percentage decrease in blood pressure at 135 umol/kg administered through oral route in spontaneously hypertensive rats and observed for 0-6 h.; type: functional; how it was run: as §1
[4] = tested on: Rattus norvegicus; test: In vivo evaluation for the percentage decrease in blood pressure at 135 umol/kg administered through oral route in spontaneously hypertensive rats and observed for 6-12 h.; type: functional; how it was run: as §1
[5] = In Vitro evaluation for the affinity for the diltiazem receptor in isolated guinea pig skeletal muscle microsomal preparations by inhibiting [3H]diltiazem binding; type: microsomes, Cavia porcellus, Muscle tissue
How it was run: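 Membranes from male guinea pig (350–450 g) hind-limb muscle, mainly quadriceps and gastrocnemius, in 50 mM Tris-HCl. 125–250 μg protein incubated with [3H]-d-cis-diltiazem and competing drug, 250 μL final, 30 °C for 1 h. Rapid GF/B filtration and scintillation counting. Nonspecific binding defined with 100 μM unlabeled diltiazem. Kd calculated from concentration–response curves for inhibition of specific binding; ±SEM.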

[6] = organism: Oryctolagus cuniculus; test: In Vitro evaluation for the vasorelaxant effects in circumferential strips of potassium-depolarized rabbit aorta. (IC50 in rabbit aorta strips contracted with KCl; type: functional; how it was run: as §2
[7] = organism: Oryctolagus cuniculus; test: Vasorelaxant effects in circumferential strips of potassium-depolarized rabbit aorta. (IC50 in rabbit aorta strips contracted with KCl(95% confidence interval)); type: functional, organism-based; how it was run: as §2
[8] = tested on: Rattus norvegicus; test: In vivo evaluation for the percentage decrease in blood pressure at 270 umol/kg administered through oral route in spontaneously hypertensive rats and observed for 12-18 h; type: functional

SMILES	Decrease [1]	IC50 ([2]; Oryctolagus cuniculus, Aorta)	Decrease [3]	Decrease [4]	Kd [5]	IC50 [6]	IC50 ([7]; Oryctolagus cuniculus, Aorta)	Decrease [8]	IC50 [7]	IC50 [2]
CNCCN1C(=O)[C@H](O)[C@H](c2ccc(OC)cc2)Cc2cc(C(F)(F)F)ccc21	14%	1900 nM	14%	15%						
COc1ccc(C2Sc3cc(OC)ccc3N(CCN(C)C)C(=O)C2OC(C)=O)cc1 (stereo not given)		120 nM			42 nM					
COc1ccc([C@@H]2Cc3ccc(Cl)cc3N(CCN(C)C)C(=O)[C@@H]2OC(C)=O)cc1	4%	7700 nM	7%	2%						
COc1ccc([C@@H]2Cc3cc(OC)ccc3N(CCN(C)C)C(=O)[C@@H]2OC(C)=O)cc1.Cl	10%		15%	8%						
COc1ccc([C@@H]2Cc3c(cccc3C(F)(F)F)N(CC=O)C(=O)[C@@H]2OC(C)=O)cc1						> 3000 nM				
COc1ccc([C@@H]2Cc3cc(C(F)(F)F)ccc3N(CCN(C)C)C(=O)[C@@H]2O)cc1.Cl	14%		8%	9%						
COc1ccc([C@@H]2Cc3cc(C(F)(F)F)ccc3N(CCN(C)C)C(=O)[C@@H]2OC(C)=O)cc1.Cl (stereo in doubt)	19%		19%	22%	180 nM		1600 nM			
COc1ccc([C@@H]2Cc3c(cccc3C(F)(F)F)N(CCO)C(=O)[C@@H]2OC(C)=O)cc1	4%		1%	3%						
COc1ccc([C@@H]2Cc3cc(C(F)(F)F)ccc3N(CCN(C)C)C(=O)[C@@H]2OC(C)=O)cc1.Cl	18%			19%						
COc1ccc([C@@H]2Cc3cc(Cl)ccc3N(CCN(C)C)C(=O)[C@@H]2OC(C)=O)cc1			13%	14%			1500 nM	18%		
COc1ccc([C@@H]2Cc3c(cccc3C(F)(F)F)N(C[C@@H]3CCCN3C)C(=O)[C@@H]2OC(C)=O)cc1	29%	520 nM	30%	29%						
COc1ccc([C@H]2Cc3c(cccc3C(F)(F)F)N(CCN(C)C)C(=O)[C@@H]2OC(C)=O)cc1.Cl (relative stereo)	11%	> 10000 nM	5%	9%	3800 nM					
COc1ccc([C@H]2Cc3cc(Cl)ccc3N(CCN(C)C)C(=O)[C@@H]2OC(C)=O)cc1	12%		12%	12%	690 nM					
CNCCN1C(=O)[C@H](O)[C@H](c2ccc(OC)cc2)Cc2c1cccc2C(F)(F)F	22%	690 nM	16%	20%						
COc1ccc([C@H]2Cc3c(cccc3C(F)(F)F)N(CCN(C)C)C(=O)[C@H]2OC(C)=O)cc1.Cl (stereo in doubt; 4p)	7%			8%	1200 nM				3900 nM	
COc1ccc([C@@H]2Sc3cc(Cl)ccc3N(CCN(C)C)C(=O)[C@@H]2OC(C)=O)cc1 [CLENTIAZEM]					81 nM					240 nM
COc1ccc([C@H]2Cc3c(cccc3C(F)(F)F)N(CCN(C)C)C(=O)[C@H]2OC(C)=O)cc1.Cl (stereo in doubt; 4n)	9%		9%	9%	2000 nM		4900 nM			
COc1ccc([C@@H]2Cc3c(OC)cccc3N(CCN(C)C)C(=O)[C@@H]2OC(C)=O)cc1.Cl	1%		0%	0%			2400 nM			

SMILES	Decrease [1]	IC50 ([2]; Oryctolagus cuniculus, Aorta)	Decrease [3]	Decrease [4]	Kd [5]	IC50 [6]	IC50 ([7]; Oryctolagus cuniculus, Aorta)	Decrease [8]	IC50 [7]	IC50 [2]
COc1ccc([C@@H]2Cc3c(cccc3C(F)(F)F)N(CC(=O)O)C(=O)[C@@H]2OC(C)=O)cc1	4%	> 3000 nM	6%	3%						
CNCCN1C(=O)[C@H](OC(C)=O)[C@H](c2ccc(OC)cc2)Cc2c1cccc2C(F)(F)F	32%		32%	34%			180 nM			
COc1ccc([C@@H]2Cc3c(cccc3C(F)(F)F)N(C[C@H]3CCCN3)C(=O)[C@@H]2OC(C)=O)cc1	26%		21%	22%			630 nM			
COc1ccc([C@@H]2Cc3c(cccc3C(F)(F)F)N(C[C@@H]3CCCN3)C(=O)[C@@H]2O)cc1	27%		30%	26%		95 nM				
COc1ccc([C@@H]2Sc3ccccc3N(CCN(C)C)C(=O)[C@@H]2OC(C)=O)cc1 (relative stereo) [DILTIAZEM]	17%		23%	12%	200 nM		210 nM			
COc1ccc([C@H]2Cc3cc(Cl)ccc3N(CCN(C)C)C(=O)[C@H]2OC(C)=O)cc1 (relative stereo)	9%		1%	4%	8200 nM					
COc1ccc([C@@H]2Cc3c(cccc3C(F)(F)F)N(CCN(C)C)C(=O)[C@@H]2O)cc1	28%		21%	26%			300 nM			
COc1ccc([C@@H]2Sc3cc(Cl)ccc3N(CCN(C)C)C(=O)[C@@H]2OC(C)=O)cc1 (relative stereo) [CLENTIAZEM]	24%		41%	26%	95 nM					
COc1ccc([C@H]2Cc3cc(C(F)(F)F)ccc3N(CCN(C)C)C(=O)[C@H]2OC(C)=O)cc1.Cl (stereo in doubt)	7%		7%	8%	6300 nM		> 10000 nM			
COc1ccc([C@@H]2Cc3c(cccc3C(F)(F)F)N(C[C@H]3CCCN3)C(=O)[C@@H]2O)cc1	18%		17%	18%			890 nM			
CNCCN1C(=O)[C@H](OC(C)=O)[C@H](c2ccc(OC)cc2)Cc2cc(C(F)(F)F)ccc21	31%	880 nM	28%	29%						
COc1ccc([C@@H]2Cc3c(cccc3C(F)(F)F)N(C[C@@H]3CCCN3)C(=O)[C@@H]2OC(C)=O)cc1	38%		45%	39%						
COc1ccc([C@@H]2Cc3c(cccc3C(F)(F)F)N(CCN(C)C)C(=O)[C@@H]2OC(C)=O)cc1.Cl (stereo in doubt)	30%		31%	27%	120 nM		150 nM			
COc1ccc([C@@H]2Cc3c(Cl)cccc3N(CCN(C)C)C(=O)[C@@H]2OC(C)=O)cc1	11%		9%	8%			1600 nM			
COc1ccc([C@@H]2Cc3c(cccc3C(F)(F)F)N(C[C@H]3CCCN3C)C(=O)[C@@H]2OC(C)=O)cc1	18%		20%	21%			1100 nM			
COc1ccc([C@@H]2Sc3ccccc3N(CCN(C)C)C(=O)[C@@H]2OC(C)=O)cc1 [DILTIAZEM]						1800 nM				
COc1ccc([C@@H]2Cc3c(cccc3C(F)(F)F)N(CCN(C)C)C(=O)[C@@H]2OC(C)=O)cc1.Cl	24%	240 nM	24%	26%						
